Runt-SMMHC FRET: blocks binding of human RUNX1 Runt domain to CBFb-SMMHC | actives 0.74% (n = 220,000) | Cerulean-Runt/Venus-CBFb-SMMHC FRET ratio 530/480, 1 h | inhibition, % at 20 µM | Q01196+Q13951;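 active = mean inhibition across duplicate retests at 20 µM reaching about 50%, limit read from the data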;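 also: inhibitors lower the FRET ratio by blocking Runt binding to CBFb-SMMHC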
Hck-Nef inh: blocks Nef-activated human Hck kinase; P08631; Recombinant Hck-YEEI plus Nef, Z-Lyte FRET kinase assay; inhibition, % at 20 µM; actives 0.68% (n = 220,000); AID 463187;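 active = Hck-Nef kinase inhibition above about 50%, limit read from the data; inactive = inhibition below that limit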
Target sequence (P08631 whole entry, looked up): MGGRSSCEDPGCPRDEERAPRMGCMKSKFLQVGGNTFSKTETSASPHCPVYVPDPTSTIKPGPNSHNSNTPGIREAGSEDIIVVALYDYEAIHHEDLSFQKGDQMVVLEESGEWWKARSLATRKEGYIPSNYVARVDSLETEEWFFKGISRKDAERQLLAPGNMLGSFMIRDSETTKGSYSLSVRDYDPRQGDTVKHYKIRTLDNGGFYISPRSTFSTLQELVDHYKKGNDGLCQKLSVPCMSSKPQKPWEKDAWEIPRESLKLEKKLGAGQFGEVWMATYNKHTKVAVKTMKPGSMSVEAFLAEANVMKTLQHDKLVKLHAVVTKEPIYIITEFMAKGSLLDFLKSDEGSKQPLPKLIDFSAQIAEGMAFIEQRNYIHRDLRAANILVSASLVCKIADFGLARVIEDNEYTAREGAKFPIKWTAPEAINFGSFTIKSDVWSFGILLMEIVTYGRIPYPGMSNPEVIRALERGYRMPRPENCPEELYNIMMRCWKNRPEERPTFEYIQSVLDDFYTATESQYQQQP
Runt-CBFb FRET: inhibitors of human RUNX1 Runt domain binding to CBFb. AID 1496. inhibition, % at 20 µM. Cerulean-Runt/Venus-CBFb FRET ratio 530/480, 1 h. actives 0.46% (n = 220,000);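 active = inhibition over about 50% at 20 µM in the single-dose screen, limit read from the data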
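Assay system: Cerulean-Runt domain / Medium: Tris 50 mM pH 7.5, KCl, K2SO4, 0.01% BSA / Timing: protein complex preformed 1 h, compound exposure 1 h, room temperature, dark / Measured by: FRET, excitation 422 nm, emission at 530 and 480 nm / Evaluation: loss of energy transfer signal / Control set: 5 µM unlabeled CBFb as full-inhibition high control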
RanGTP-Imp inh: inhibitors of RanGTP-importin-beta interaction, primary screen, biochemical, FRET, CFP-Ran, YFP-importin-beta, homogeneous. cell-free CFP-Ran/YFP-importin-beta FRET ratio. inhibition, % (no concentration beside the values). actives 1.1% (n = 300,000);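 active = more than half of the replicate wells show a fall in the fluorescence ratio signal beyond about 16%, limit read from the data, passing the limit was not always enough; inconclusive = exactly half of the replicate wells pass the set limit; inactive = fewer than half of replicates pass the limit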
L929 necroptosis: blocks zVAD induced death of L929 cells; L929 zVAD necroptosis rescue, ATP luminescence, 24 h; with zVAD 60 µM; viability rescue, % at 10 µM; actives 0.38% (n = 220,000);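 active = activation, scaled between plate controls, above about 75%, limit read from the data; inactive = activation under that limit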
TNF death inh: blocks TNF-alpha induced death of Jurkat FADD-/- cells; Jurkat FADD-/- TNF necroptosis rescue, ATP luminescence, 24 h; 0 = TNF only, 100 = no-TNF cells; activation (protection from cell death), % at 10 µM; actives 0.068% (n = 220,000); AID 463075;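 active = activation, meaning protection from cell death, of at least 50% relative to plate controls; inactive = activation below 50%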;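 also: necroptosis triggered by 40 ng/mL TNF-alpha added together with compound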
zVAD death conf: confirmed blocker of zVAD induced death in L929 cells | actives 16% (n = 760) | activation (protection from necroptosis), % at 10 µM | shares compounds with L929 necroptosis | L929 zVAD-induced necroptosis rescue, ATP luminescence, 24 h;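 active = mean protection from necroptosis of at least 50% over duplicate tests; inactive = mean protection below 50%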
RUNX1 CBFb TR: disrupts human RUNX1 Runt domain binding to CBFb. shares compounds with Runt-CBFb FRET. TR-FRET RUNX1 Runt domain-CBFb binding. inhibition, % at 20 µM. actives 20% (n = 480). AID 1502; in the data active = inhibition above about 40%
Hck Nef conf: Hck-Nef kinase inhibition, confirmation; shares compounds with Hck-Nef inh; Recombinant Hck-YEEI:Nef, Z-Lyte FRET kinase assay; calls only at 10 µM; actives 28% (n = 1,300);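 active = average inhibition of at least 50%, with Z-scores no higher than 3 in both the phospho-tyrosine peptide and fluorescence counterscreens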
Of the large screens only hits and unclear results are named; the others gave an inactive call (follow-up assays come after a bar, where shown). Rows were chosen to be rich in hits. Some 2.1% of all compounds tested hit in one or more screens of this group.

CC(=O)Nc1ccc2nc(NC(=O)COc3ccc([N+](=O)[O-])cc3)sc2c1	none
Cc1nc2c(ccc3nc(NC(=O)C4CC4)sc32)s1	Hck-Nef inh 54, L929 necroptosis 80 | zVAD death conf inactive | Hck Nef conf inactive
Cc1cc(=O)oc2cc(OCC(=O)Nc3nnc(C(C)C)s3)ccc12	none
Cc1cc(C)c2nc(-c3ccccn3)cc(C(=O)n3cccn3)c2c1	none
CC(C)n1cnc2c(Nc3ccc(F)c(Cl)c3)nc(NCCO)nc21	none (no result: Runt-SMMHC FRET, Hck-Nef inh, Runt-CBFb FRET, L929 necroptosis, TNF death inh)
COc1cc(-c2cc(=O)c3c(O)c(OC)c(OC)cc3o2)cc(OC)c1O	Hck-Nef inh 98, L929 necroptosis 77 | zVAD death conf inactive | Hck Nef conf active
O=C(c1ccco1)N1CCN(C(=O)c2ccc(COc3ccc(Cl)cc3Cl)o2)CC1	L929 necroptosis 86 (no result: Runt-SMMHC FRET, Runt-CBFb FRET) | zVAD death conf inactive
O=C(N/C(=C/C=C/c1ccccc1)C(=O)N1CCOCC1)c1ccccc1Br	none
Cc1ccc(C(=O)Nc2cccc(C(F)(F)F)c2)cc1Nc1ncnc2nc[nH]c12	Hck-Nef inh 55, L929 necroptosis 82 | zVAD death conf 72 | Hck Nef conf inactive
CCc1cc2c(-c3ccccc3)cc(=O)oc2c(CN2CCOCC2)c1O	none
COC(=O)c1c(N)n(-c2cc(OC)cc(OC)c2)c2nc3ccccc3nc12	none (no result: Runt-SMMHC FRET, Runt-CBFb FRET, RanGTP-Imp inh)
CNc1ncc(C(=O)c2ccccc2)s1	none
CCC1(C)SC(N)=NN1C(C)=O (stereo unspecified)	none
CCN1CCN(Cc2ccc(NC(=O)c3ccc(C)c(NC(=O)c4nccnc4N)c3)cc2C(F)(F)F)CC1	Hck-Nef inh 56, L929 necroptosis 80 | zVAD death conf 79 | Hck Nef conf inactive
C/C(CC(=O)NC1CCCCC1)=N\NC(=O)Cc1ccc(-c2ccccc2)cc1	none
CCCc1nc(SCC(=O)NNC(=O)c2ccc(OC)cc2)c2ccccc2n1	none
Cc1ccc(NC(=O)c2cc(-c3ccco3)nc3ccccc23)cc1S(=O)(=O)N1CCOCC1	Hck-Nef inh 69, L929 necroptosis 77 | zVAD death conf inactive | Hck Nef conf active
O=C(Oc1ccc(/C=N/Nc2ccccc2)cc1)c1ccccc1	none
CNS(=O)(=O)c1ccc(NC(=O)c2cnn3c(C(F)F)cc(-c4ccccc4)nc23)cc1	none
Nc1[nH]nc2nc(N3CCCC3)nc(-c3ccccc3)c12	none
Cc1nn(C)c(C)c1NC(=O)CSc1nc(C2CC2)nc2c1cnn2-c1ccccc1	none
Oc1ccc(-c2csc(Nc3ncccn3)n2)cc1O	Runt-CBFb FRET 50, L929 necroptosis 79 | zVAD death conf 60 | RUNX1 CBFb TR 42
Cc1ccc(OCC(=O)NC2CCS(=O)(=O)C2)c(C)c1 (stereo unspecified)	none (no result: Runt-SMMHC FRET, Hck-Nef inh, Runt-CBFb FRET, L929 necroptosis, TNF death inh)
Clc1ncc(CSc2ccccc2)s1	L929 necroptosis 91 | zVAD death conf inactive
COc1ccc(-c2nc(N3CCOCC3)nc3n[nH]c(N)c23)cc1	Hck-Nef inh 64, L929 necroptosis 75 | zVAD death conf inactive | Hck Nef conf active
CNc1ncc(C(=O)c2ccc(Br)cc2)s1	L929 necroptosis 83 | zVAD death conf inactive
C[n+]1nc(Nc2cccc(F)c2)sc1-c1ccc(C(=O)O)cc1	none (no result: RanGTP-Imp inh)
N#Cc1cccc(NCC(=O)Nc2ccc3c(c2)OCCO3)c1	L929 necroptosis 77 | zVAD death conf inactive
Cc1cc(=O)oc2cc(OCC(=O)N3CCC(O)CC3)c(Cl)cc12	none (no result: Runt-SMMHC FRET, Hck-Nef inh, Runt-CBFb FRET, L929 necroptosis, TNF death inh)
Cc1cc(C)c2c(N)c(C(=O)N/N=C/c3cccnc3)sc2n1	Hck-Nef inh 73, L929 necroptosis 79 | zVAD death conf inactive | Hck Nef conf inactive
Cc1nc2ccccc2nc(=O)c1NNc1ccccc1	Hck-Nef inh 101, L929 necroptosis 76 | zVAD death conf inactive | Hck Nef conf active
Cc1[nH]c2ccccc2c1/C=N/Nc1ccccn1	Hck-Nef inh 65, L929 necroptosis 79 | zVAD death conf 85 | Hck Nef conf active
N#CC(C#N)=C1C(=O)N(CCN2CCCCC2)c2ccccc21	L929 necroptosis 90 | zVAD death conf inactive
O=C(c1ccco1)N1CCN(C(=O)c2ccc(COc3ccc4c(c3)CCC4)o2)CC1	L929 necroptosis 83 | zVAD death conf inactive
O=C(Cc1ccccc1)c1c[nH]c(C(=O)NC2CCCC2)c1	none
CC(=O)N(C)c1ccc(NC(=O)Nc2ccc(C)c(C)c2)cc1	L929 necroptosis 77 | zVAD death conf inactive
Nn1c(N2CCCCC2)nc2ccccc21	none
CCc1ccc2c(c1)C(=O)C(=O)N2CC(=O)Nc1ccc(NC(=O)c2ccccn2)cc1	Hck-Nef inh 77, L929 necroptosis 78 | zVAD death conf inactive | Hck Nef conf active
O=C(O)c1ccc2nc(-c3ccccc3)sc2c1	none
Cc1cc(=S)c2cccc(C)c2[nH]1	none
Nc1c(C(=O)NCC2CCCO2)c2nc3ccccc3nc2n1-c1ccccc1 (stereo unspecified)	Hck-Nef inh 55, Runt-CBFb FRET 83, RanGTP-Imp inh 78, L929 necroptosis 86 | zVAD death conf inactive
CCCNC(=O)c1c(N)n(-c2cccc(OC)c2)c2nc3ccccc3nc12	Hck-Nef inh 77, Runt-CBFb FRET 62, RanGTP-Imp inh 80, L929 necroptosis 77 | zVAD death conf inactive
COc1ccc(-n2cnnc2SCC(=O)Nc2cc(C(C)(C)C)nn2-c2ccccc2)cc1	L929 necroptosis 85 | zVAD death conf 81
N#CC(C#N)=C1C(=O)N(CCN2CCOCC2)c2ccccc21	L929 necroptosis 86 | zVAD death conf inactive
CC(C)OCCCNC(=S)Nc1ccc(S(N)(=O)=O)cc1	Runt-CBFb FRET 59, L929 necroptosis 75 | zVAD death conf inactive | RUNX1 CBFb TR inactive
C(=N\Nc1ncnc2sc3c(c12)CCC3)/c1ccncc1	Hck-Nef inh 51, L929 necroptosis 79 | zVAD death conf inactive | Hck Nef conf inactive
CC(C)CCN(CCC(C)C)C(CO)(CO)CO	none

Screening data: PubChem BioAssay, several laboratories
